Screening data deposited in PubChem BioAssay by several laboratories.
Most compounds without a hit are left out; they make up all but 4.5% or so of the library.
AHR activator: activators of human aryl hydrocarbon receptor. P35869. AHR-responsive luciferase reporter cells, luminescence. activation, % at 5 µM. hit rate 2.5% among 320,000; in the data active = activation above about 47%;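 also: 0% = vehicle wells and 100% = reference agonist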
Target sequence (P35869 whole entry, looked up): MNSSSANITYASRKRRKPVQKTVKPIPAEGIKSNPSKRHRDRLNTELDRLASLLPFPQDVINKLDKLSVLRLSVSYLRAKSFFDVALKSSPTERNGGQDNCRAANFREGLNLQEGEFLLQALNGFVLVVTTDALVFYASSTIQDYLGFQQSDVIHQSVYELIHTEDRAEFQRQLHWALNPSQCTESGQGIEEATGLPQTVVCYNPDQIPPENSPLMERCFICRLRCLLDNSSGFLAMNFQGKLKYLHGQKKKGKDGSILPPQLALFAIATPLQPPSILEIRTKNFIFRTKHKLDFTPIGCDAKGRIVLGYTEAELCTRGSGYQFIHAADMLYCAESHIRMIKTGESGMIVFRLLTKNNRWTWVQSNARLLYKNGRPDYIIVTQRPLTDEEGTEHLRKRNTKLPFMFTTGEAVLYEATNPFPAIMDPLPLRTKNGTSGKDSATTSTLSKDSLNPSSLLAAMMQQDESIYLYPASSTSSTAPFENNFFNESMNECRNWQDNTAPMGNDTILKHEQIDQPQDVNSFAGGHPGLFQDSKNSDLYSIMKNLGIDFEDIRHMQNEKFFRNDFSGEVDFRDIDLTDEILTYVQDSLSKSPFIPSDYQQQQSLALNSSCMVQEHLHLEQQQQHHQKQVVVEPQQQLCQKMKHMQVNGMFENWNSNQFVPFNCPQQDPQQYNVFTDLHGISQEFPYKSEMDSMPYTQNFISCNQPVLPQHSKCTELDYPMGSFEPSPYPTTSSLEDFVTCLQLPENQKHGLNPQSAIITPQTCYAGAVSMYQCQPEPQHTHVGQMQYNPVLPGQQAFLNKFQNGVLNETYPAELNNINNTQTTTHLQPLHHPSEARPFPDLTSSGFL
NF-kB neuron act: compounds increasing NF-kB expression in human neuronal cells | NF-kB reporter expression; active compounds read high | fold change at 12.5 µM | hit rate 1.6% among 190,000 | AID 1239; in the data active = fold change above about 3.3
PERK inhibitor: inhibitors of human PERK kinase. CHO PERK-DD fusion, SEAP luminescence translation reporter. inhibition, % at 5.6 µM. hit rate 0.17% among 220,000. AID 1416;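 active = inhibition above the mean inhibition of all tested compounds plus 3 SD, set separately per screening campaign, cut at about 2.9% in these data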;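 also: PERK kinase domain activated by AP20187 dimerizer at 100 nM; 0% = DMSO with dimerizer and 100% = rapamycin at 8.4 µM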
APP 5'UTR act: activates APP 5'UTR luciferase reporter. SH-SY5Y APP 5'UTR luciferase reporter, luminescence; zero percent = DMSO vehicle wells. activation, % at 2 µM. hit rate 1% among 190,000;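 active = activation above a set limit, based on mean plus 3 SD of controls, cut at about 140% in these data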
MDM2 E3 inh: inhibitors of human Mdm2 E3 ubiquitin ligase | Q00987 | cell-based MDM2 ubiquitination luciferase reporter, 2 h; 0 = plate control, 100 = twice control, blank-subtracted | signal enhancement, % at 5 µM | hit rate 0.11% among 210,000;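 active = signal enhancement of 30% or more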;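 also: luminescence tracks abundance of the self-degrading MDM2-luciferase fusion protein; higher signal means inhibition of MDM2 E3 ligase activity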
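Timing – 2 h compound exposure at 37 °C · Assay system – mammalian cells stably expressing self-ubiquitinating, self-degrading MDM2 E3–luciferase fusion · Amount – 2000 cells seeded into each well · Measure – % luminescence enhancement versus blank-corrected plate control mean · Measured by – SteadyLite luminescence, 15 min reagent step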
STAT1 act: STAT1 signaling activation; NIH 3T3 STAT1-luciferase reporter, IFN-gamma, luminescence; 100% = IFN-gamma alone, no compound; activation (% of control), % at 5.5 µM; hit rate 2.6% among 200,000; AID 932;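 active = activation above the screen-wide mean activation plus 3 SD, cut at about 130% in these data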;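 also: raw ratio to IFN-gamma control signal so 100% means no change and 0% no light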
STAT1 activ conf: STAT1 activation, confirmation assay; shares compounds with STAT1 act; NIH 3T3 STAT1-luciferase reporter, IFN-gamma potentiation, luminescence; 100% = IFN-gamma EC80 alone, no compound; activation (% of control), % at 5.7 µM; hit rate 97% among 1,200;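 active = activation above a set limit carried over from the earlier primary STAT1 screen, cut at about 140% in these data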;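 also: simple ratio to median IFN-gamma plus DMSO wells so 0% means no light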
NFkB act STAT1ct: counter-screen for STAT1 activators: NF-kappaB activation; shares compounds with STAT1 act; HEK293T NF-kB luciferase reporter, TNF-alpha stimulated, luminescence; 100% = TNF-alpha with vehicle only; activation (% of control), % at 5.7 µM; hit rate 43% among 1,200; AID 1306;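 active = activation above the mean of solvent-only control wells plus 3 SD, set per campaign, cut at about 130% in these data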;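 also: TNF-alpha given at a submaximal dose yielding about 80% of full reporter signal; values are well signal over median control so 100% means no change and 0% no light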
STAT3 act STAT1c: counter-screen for STAT1 activators: human STAT3 activation. hit rate 46% among 1,200. activation (% of control), % at 5.7 µM. AID 1316. shares compounds with STAT1 act. U3A cells STAT3-luciferase reporter, IL-6, luminescence; cells lack STAT1; 100 = IL-6 alone, no compound effect;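 active = activation above the solvent-only control well mean plus 3 SD, set per plate batch, cut at about 110% in these data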;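 also: 0% = no luminescence and 100% = median IL-6 plus DMSO wells; higher means more STAT3 reporter activation so hits are non-selective activators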
The depositor's hits bear a star; / = no result given.

SMILES	AHR activator	NF-kB neuron act	PERK inhibitor	APP 5'UTR act	MDM2 E3 inh	STAT1 act	STAT1 activ conf	NFkB act STAT1ct	STAT3 act STAT1c
O=c1cc(/C=C/c2ccccc2)oc2ccccc12	60*	4.6*	0	134	-12	156*	192*	136*	124*
O=c1[nH]cnc2scc(-c3ccc(-c4ccccc4)cc3)c12	16	2.3	2	38	-3	159*	214*	113	90
O=C(N/N=C\c1cccc(Cl)c1)c1n[nH]c2c1CCCC2	32	1.6	1	156*	-20	170*	212*	117	101
Clc1ccccc1-c1nc(/C=N/N2CCOCC2)c2ccccn12	13	1.2	1	-3	0	103	/	/	/
Cc1cccc(CCNC(=O)Cn2ncc3c([nH]c4ccccc43)c2=O)c1	6	/	/	/	/	/	/	/	/
CCC(C)(C)NC(=S)Nc1ccc(-c2nc3ccc(C)cc3s2)cc1	15	2.5	0	173*	-4	177*	200*	130	107
CC1=CN2C(=N)/C(=C/c3ccco3)C(=O)N=C2S1	34	7.7*	1	136*	-21	206*	310*	167*	120*
CCOC(=O)c1sc(N/N=C/c2ccccc2)nc1C	61*	2.6	0	134	-17	152*	183*	134*	107
COc1ccc(-c2cn3cc(C)ccc3n2)cc1Br	4	6.8*	0	164*	-25	175*	236*	103	86
O=C(Nc1ccc(/C=C/c2nc3ccccc3o2)cc1)c1c(F)cccc1F	49*	2.1	-1	208*	-11	175*	205*	131	105
Cc1cc(C(=O)Cn2nc(C(=O)O)c3ccccc3c2=O)c(C)n1CCc1ccc(F)cc1	14	/	1	/	-9	/	/	/	/
OC1CN=C2CCCc3c2n(c2ccc(Cl)cc32)C1 (stereo unspecified)	5	1.3	0	7	-11	86	/	/	/
CN(c1ccc(C(=O)COC(=O)C2CC2)cc1)S(C)(=O)=O	-1	/	/	/	/	/	/	/	/
CCOc1ccc(/C=N/Nc2ccccn2)cc1OC	38	1.1	-1	50	-16	155*	154*	119	105
Cc1ccc2ncnc(Nc3ccccc3)c2c1	37	1.3	0	-2	-15	120	/	/	/
COC(=O)N[C@H](CC(C)=O)c1ccccc1	1	1	0	-12	/	103	/	/	/
O=C(Nc1cccc(NC(=O)c2cccs2)c1)c1ccc2c(c1)OCO2	16	1.2	1	-15	-11	103	/	/	/
CC(=O)c1cccc(NC(=S)NC(=O)c2cccc(C)c2)c1	-1	3.7*	0	102	-11	157*	178*	126	105
Cc1nn2c(NCCN(C)C)c3c(nc2c1-c1ccccc1)CCCC3	2	/	0	/	-12	/	/	/	/
CCS(=O)(=O)N1Cc2ccccc2CC1C(=O)Nc1nc2ccccc2s1 (stereo unspecified)	4	0.91	-1	210*	-24	174*	230*	123	119*
CCCCCCOc1ccc(/C(N)=N/O)cc1	2	6.8*	0	78	-8	161*	157*	129	121*
Cc1nn(-c2ccccc2)c(Cl)c1/C=N/Nc1nc2ccccc2[nH]1	23	2.2	0	126	-11	216*	291*	130	104
O=C(NC1=NCCS1)c1sc2ccccc2c1Cl	-1	7.1*	0	146*	-19	173*	210*	130	116*
O=C(N=Nc1c(O)[nH]c2ccccc12)c1ccco1	34	2.9	1	142*	-8	155*	179*	127	126*
Nc1nc(N2CCN(C(=O)c3ccco3)CC2)nc2ccc(Br)cc12	23	1.4	0	219*	-12	180*	195*	141*	118*
SMILES	AHR activator	NF-kB neuron act	PERK inhibitor	APP 5'UTR act	MDM2 E3 inh	STAT1 act	STAT1 activ conf	NFkB act STAT1ct	STAT3 act STAT1c
Cc1cc(C)n2nc(SCC(=O)Nc3ccc(F)cc3[N+](=O)[O-])nc2n1	3	/	/	/	/	/	/	/	/
O=C(Nc1ccc2c(c1)Cc1ccccc1-2)c1cccnc1	5	2.5	-1	69	-7	151*	143*	117	91
O=C(Cc1ccccc1)Nc1nc(-c2cccs2)cs1	-9	1.2	0	14	-16	103	/	/	/
c1cnc(-c2noc(CN3CCN(C4CCCC4)CC3)n2)cn1	-2	1.2	2	16	1	107	/	/	/
CC(/C=N/NC(=O)c1sc(N)nc1C)=C\c1ccccc1	-10	1.2	1	75	-3	153*	146*	113	101
Cc1ccc2nc(-c3ccc(NC(=O)CN4C(=O)NC(C)(c5ccc(OC(F)F)cc5)C4=O)cc3)sc2c1 (stereo unspecified)	-2	1.5	0	150*	-9	155*	186*	129	113*
Cn1c(SCC(=O)N2CCCCC2)nc2c([nH]c3ccccc32)c1=O	45	0.89	0	-10	-7	94	/	/	/
O=C(COc1cccc(F)c1)NNC(=O)Cc1ccc(Br)cc1	3	/	/	/	/	/	/	/	/
CCCCNC(=S)Nc1ccc(-c2nc3ccc(C)cc3s2)cc1	14	11*	0	180*	/	151*	210*	143*	100
COc1ccc2cc(CN(Cc3ccco3)Cc3nnnn3C3CCCCC3)c(=O)[nH]c2c1	-1	0.79	-1	19	-14	100	/	/	/
CC(C)n1c(Oc2ccc(F)cc2)nc2c1c(=O)n(C)c(=O)n2C	4	1.1	2	0	-8	92	/	/	/
COc1cccc(C(=O)NC(=S)NCc2ccco2)c1	29	1.7	1	-16	0	104	/	/	/
CCN(CC)C(=O)N1c2ccccc2CC(N(CC)CC)c2ccccc21 (stereo unspecified)	1	0.81	-1	-2	6	98	/	/	/
O=C(N/N=C/c1ccc2c(c1)OCO2)c1cccs1	97*	4.3*	0	72	-1	174*	204*	134*	117*
CCOCc1c(C(=O)NC2CCCCCC2)oc2ccccc12	3	1	1	-9	4	96	/	/	/
O=C1/C(=C/c2cccc(Br)c2)SC(=S)N1/N=C/c1cc([N+](=O)[O-])ccc1O	3	/	1	/	-10	/	/	/	/
CCCCOC(=O)Nc1ccc2c(C)cc(=O)oc2c1	2	5.8*	-1	138*	/	166*	197*	144*	104
C[C@]1(CC/C(=C/CO)CO)[C@H](CO)CC[C@@]23COC(=O)C2=CCC[C@@H]31	1	/	/	/	/	/	/	/	/
O=C(/C(C=Nc1ccc(Br)cc1)=C(/O)c1ccco1)C(F)(F)F	9	5.7*	0	171*	-40	166*	201*	92	84
N/C(=N\OC(=O)c1cccs1)c1ccccc1	23	1.9	1	83	-28	156*	161*	129	105
